Laboratory results: ChEMBL document CHEMBL1154078, “Synthesis of novel purine nucleosides towards a selective inhibition of human butyrylcholinesterase” (Bioorg Med Chem, 2009)
Activity calls are given as the source filed them. The rule behind the calls is not given here.

Columns and labels:
[1] = target: T1, Cholinesterase (Homo sapiens, UniProt P06276); test: Inhibition of BChE in human serum assessed as hydrolysis of butyrylthiocholine at 100 ug/mL by Ellman's method; format: cell-free
Procedure, shortened: (§1)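 Human serum BChE (0.44 U/mL solution) in 0.1 M phosphate buffer pH 8.0 with S-butyrylthiocholine iodide and DTNB. Absorbance at 410 nm followed kinetically for 4 min at 30 °C, at least four replicates. Inhibition % = 100 − 100·V/V_max, where V_max comes from blanks without inhibitor; one-sided t-test. IC50 obtained by non-linear regression of the dose–response, given as mean ± SEM.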

[2] = target: T2, Acetylcholinesterase (Bos taurus) (UniProt P23795); test: Inhibition of AChE in bovine erythrocytes assessed as hydrolysis of acetylthiocholine by Ellman's method
T2 sequence (whole entry): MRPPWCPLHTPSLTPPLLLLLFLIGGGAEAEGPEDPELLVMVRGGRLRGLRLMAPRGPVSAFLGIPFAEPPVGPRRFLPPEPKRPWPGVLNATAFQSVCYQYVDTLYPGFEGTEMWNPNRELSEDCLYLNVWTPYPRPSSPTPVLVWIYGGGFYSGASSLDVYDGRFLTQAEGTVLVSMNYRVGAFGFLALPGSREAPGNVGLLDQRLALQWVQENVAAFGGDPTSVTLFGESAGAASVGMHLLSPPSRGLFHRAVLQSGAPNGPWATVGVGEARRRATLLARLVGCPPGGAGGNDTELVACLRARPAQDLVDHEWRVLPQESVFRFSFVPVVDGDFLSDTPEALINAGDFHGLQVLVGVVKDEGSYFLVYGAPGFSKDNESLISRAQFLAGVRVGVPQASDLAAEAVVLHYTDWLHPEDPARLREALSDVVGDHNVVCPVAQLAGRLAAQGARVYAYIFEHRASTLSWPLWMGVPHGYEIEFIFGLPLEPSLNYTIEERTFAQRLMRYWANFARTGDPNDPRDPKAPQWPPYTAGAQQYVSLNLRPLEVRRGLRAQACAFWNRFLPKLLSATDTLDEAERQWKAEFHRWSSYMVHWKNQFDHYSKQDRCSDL
Procedure, shortened: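 Bovine erythrocyte AChE (1.32 U/mL solution) in 0.1 M phosphate buffer pH 8.0 with acetylthiocholine iodide and DTNB. Yellow product read kinetically at 410 nm for 4 min at 30 °C. Rates compared with no-inhibitor V_max; inhibition % = 100 − 100·V/V_max. At least four replicates. One-sided t-test against 0% inhibition.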

[3] = target: T1, Cholinesterase; test: Inhibition of BChE in human serum assessed as hydrolysis of butyrylthiocholine by Ellman's method; format: cell-free
Procedure, shortened: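 Human serum BChE (0.44 U/mL solution) in 0.1 M phosphate buffer pH 8.0 with S-butyrylthiocholine iodide and DTNB. Absorbance at 410 nm followed kinetically for 4 min at 30 °C, at least four replicates. IC50 obtained by non-linear regression of the dose–response, given as mean ± SEM.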

[4] = target: T1, Cholinesterase; test: Inhibition of BChE in human serum assessed as hydrolysis of butyrylthiocholine at 10 ug/mL by Ellman's method; procedure, shortened: as §1
[5] = target: T1, Cholinesterase; test: Inhibition of BChE in human serum assessed as hydrolysis of butyrylthiocholine at 1 ug/mL by Ellman's method; format: cell-free; procedure, shortened: as §1
[6] = Cytotoxicity against human A549 cells assessed as cell viability at 2000 ug/mL after 24 hrs by MTT assay relative to control; format: cell-based; settings: read-out: Activity
Procedure, shortened: (§2)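 A549 cells seeded, left 24 h to attach, then exposed to compound for 24 h. Hydrogen peroxide served as positive control and pure solvent as negative control. At 48 h of culture, MTT added to a final concentration of 0.5 mg/mL and incubated 3 h. Medium removed, cells washed twice, formazan dissolved in DMSO with shaking for 20 min at room temperature.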

[7] = Cytotoxicity against human A549 cells assessed as cell viability at 200 ug/mL after 24 hrs by MTT assay relative to control; format: cell-based; settings: read-out: Activity; procedure, shortened: as §2
[8] = Cytotoxicity against human A549 cells assessed as cell viability at 20 ug/mL after 24 hrs by MTT assay relative to control; format: cell-based; settings: read-out: Activity; procedure, shortened: as §2
[9] = Cytotoxicity against human A549 cells assessed as cell viability at 2 ug/mL after 24 hrs by MTT assay relative to control; format: cell-based; settings: read-out: Activity; procedure, shortened: as §2
[10] = Cytotoxicity against human A549 cells assessed as cell viability at 0.2 ug/mL after 24 hrs by MTT assay relative to control; format: cell-based; settings: read-out: Activity; procedure, shortened: as §2
[11] = target: T1, Cholinesterase; test: Inhibition of BChE in human serum assessed as hydrolysis of butyrylthiocholine at 0.1 ug/mL by Ellman's method; procedure, shortened: as §1
[12] = Cytotoxicity against human A549 cells assessed as cell viability at 100 ug/mL after 24 hrs by MTT assay relative to control; format: cell-based; settings: read-out: Activity
Procedure, shortened: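 A549 cells seeded, allowed to attach 24 h, then exposed to compound for 24 h; hydrogen peroxide positive control, solvent negative control. MTT added at 48 h of culture (final 0.5 mg/mL), 3 h incubation, cells washed twice, formazan dissolved in DMSO with 20 min shaking at room temperature; viable, metabolically active cells quantified.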

[13] = target: T1, Cholinesterase; test: Inhibition of BChE in human serum assessed as hydrolysis of butyrylthiocholine at 0.01 ug/mL by Ellman's method; format: cell-free; procedure, shortened: as §1

T1 sequence (P06276 whole entry): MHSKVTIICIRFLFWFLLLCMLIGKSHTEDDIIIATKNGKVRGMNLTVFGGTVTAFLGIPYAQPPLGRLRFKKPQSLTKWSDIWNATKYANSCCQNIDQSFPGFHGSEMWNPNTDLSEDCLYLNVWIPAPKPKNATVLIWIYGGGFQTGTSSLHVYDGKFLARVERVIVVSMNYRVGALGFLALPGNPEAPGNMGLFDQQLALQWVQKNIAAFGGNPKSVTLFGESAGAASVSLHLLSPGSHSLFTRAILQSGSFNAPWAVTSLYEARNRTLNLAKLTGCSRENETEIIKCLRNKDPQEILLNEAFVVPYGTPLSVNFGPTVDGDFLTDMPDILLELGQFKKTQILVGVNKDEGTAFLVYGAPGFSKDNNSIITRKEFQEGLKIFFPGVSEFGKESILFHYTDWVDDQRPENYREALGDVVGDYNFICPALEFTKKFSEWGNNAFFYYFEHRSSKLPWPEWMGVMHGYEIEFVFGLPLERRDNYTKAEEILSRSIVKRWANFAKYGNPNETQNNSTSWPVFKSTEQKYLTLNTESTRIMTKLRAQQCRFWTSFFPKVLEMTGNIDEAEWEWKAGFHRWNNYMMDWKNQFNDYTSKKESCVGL

Structure (SMILES) | inhibition [1] | inhibition [2] | IC50 [3] | inhibition [4] | inhibition [5] | viability at 24 h, 2000 ug/mL [6] | viability at 24 h, 200 ug/mL [7] | viability at 24 h, 20 ug/mL [8] | viability at 24 h, 2 ug/mL [9] | viability at 24 h, 0.2 ug/mL [10] | inhibition [11] | viability at 24 h, 100 ug/mL [12] | inhibition [13]
CO[C@H]1O[C@H](COC(=O)c2ccccc2)[C@@H](OC(=O)c2ccccc2)[C@@]2(OC(=O)c3ccccc3)[C@@H](OC(=O)c3ccccc3)CO[C@@H]12 | 7% | inactive |  |  |  |  |  |  |  |  |  |  | 
CC(=O)Nc1nc(Cl)c2c(ncn2[C@@H]2O[C@@H]([C@H](N=[N+]=[N-])C(=O)OCc3ccccc3)[C@@H](OCc3ccccc3)[C@@]3(OCc4ccccc4)[C@@H](OCc4ccccc4)CO[C@@H]23)n1 | 81% | inactive | 22 µM | 34% | 9% | 7.32% | 51.3% | 46.9% | 82.2% | 88.5% |  |  | 
CO[C@H]1O[C@@H]([C@@H](N=[N+]=[N-])C(=O)OCc2ccccc2)[C@@H](OCc2ccccc2)[C@@]2(OCc3ccccc3)[C@@H](OCc3ccccc3)CO[C@@H]12 | 98% | inactive | 13.4 µM | 73% | 14% | 16% | 64.2% | 63.6% | 76.2% | 90.5% |  |  | 
CO[C@H]1O[C@H](COC(C)=O)[C@@H](OC(C)=O)[C@@]2(OC(C)=O)[C@@H](OC(C)=O)CO[C@@H]12 | < 5% | inactive |  |  |  |  |  |  |  |  |  |  | 
CCN(C)C(=O)Oc1cccc([C@H](C)N(C)C)c1 [RIVASTIGMINE] | 100% | inactive |  | 100% | 100% |  |  |  |  |  | 76% | 89% | 
CO[C@H]1O[C@@H]([C@H](O)C(=O)OCc2ccccc2)[C@@H](OCc2ccccc2)[C@@]2(OCc3ccccc3)[C@@H](OCc3ccccc3)CO[C@@H]12 | 55% | inactive | 133 µM | 8% |  |  |  |  |  |  |  |  | 
CO[C@H]1O[C@@H]([C@@H](O)C(=O)OCc2ccccc2)[C@@H](OCc2ccccc2)[C@@]2(OCc3ccccc3)[C@@H](OCc3ccccc3)CO[C@@H]12 | 95% | inactive | 16.1 µM | 56% | 7% | 36% | 63.6% | 67.2% | 81.6% | 91.9% |  |  | 
CC(=O)Nc1nc(Cl)c2c(ncn2[C@@H]2O[C@H](COC(C)=O)[C@@H](OCc3ccccc3)[C@@]3(OCc4ccccc4)[C@@H](OCc4ccccc4)CO[C@@H]23)n1 | 84% | inactive | 0.76 µM | 85% | 70% |  |  |  |  |  | 20% |  | 
CO[C@H]1O[C@H](CO)[C@@H](O)[C@@]2(O)[C@@H](O)CO[C@@H]12 | < 5% | inactive |  |  |  |  |  |  |  |  |  |  | 
CO[C@H]1O[C@H](CO)[C@@H](OCc2ccccc2)[C@@]2(OCc3ccccc3)[C@@H](OCc3ccccc3)CO[C@@H]12 | 60% | inactive | 148 µM | < 5% |  |  |  |  |  |  |  |  | 
CC(=O)Nc1nc(Cl)c2ncn([C@@H]3O[C@H](COC(C)=O)[C@@H](OCc4ccccc4)[C@@]4(OCc5ccccc5)[C@@H](OCc5ccccc5)CO[C@@H]34)c2n1 | 48% | inactive |  | 11% |  |  |  |  |  |  |  |  | 
COC(=O)[C@@H](N=[N+]=[N-])[C@@H]1O[C@@H](n2cnc3nc(NC(C)=O)nc(Cl)c32)[C@@H]2OC[C@H](OCc3ccccc3)[C@]2(OCc2ccccc2)[C@@H]1OCc1ccccc1 |  | inactive |  |  |  | 15.1% | 19.5% | 40.8% | 77.7% | 103% |  |  | 
COC(=O)[C@H](N=[N+]=[N-])[C@@H]1O[C@@H](n2cnc3nc(NC(C)=O)nc(Cl)c32)[C@@H]2OC[C@H](OCc3ccccc3)[C@]2(OCc2ccccc2)[C@@H]1OCc1ccccc1 |  | inactive |  |  |  | 21.3% | 52.3% | 69.3% | 99.9% | 103% |  |  | 
C=C[C@@H](O)[C@@H]1O[C@H](OC)[C@@H]2OC[C@H](OCc3ccccc3)[C@]2(OCc2ccccc2)[C@@H]1OCc1ccccc1 | 73% | inactive | 50 µM | 23% |  |  |  |  |  |  |  |  | 
CO[C@H]1O[C@@H]([C@H](N=[N+]=[N-])C(=O)OCc2ccccc2)[C@@H](OCc2ccccc2)[C@@]2(OCc3ccccc3)[C@@H](OCc3ccccc3)CO[C@@H]12 | 91% | inactive | 4.2 µM | 64% | 36% | 25% | 47.9% | 73.9% | 71.2% | 90.2% | 15% |  | 
C=C[C@H](O)[C@@H]1O[C@H](OC)[C@@H]2OC[C@H](OCc3ccccc3)[C@]2(OCc2ccccc2)[C@@H]1OCc1ccccc1 | 76% | inactive | 31 µM | 54% | 4% |  |  |  |  |  |  |  | 
CC(=O)Nc1nc(Cl)c2c(ncn2[C@@H]2O[C@@H]([C@@H](N=[N+]=[N-])C(=O)OCc3ccccc3)[C@@H](OCc3ccccc3)[C@@]3(OCc4ccccc4)[C@@H](OCc4ccccc4)CO[C@@H]23)n1 | 91% | inactive | 0.14 µM | 79% | 77% |  |  |  |  |  | 63% |  | 10%
